This is an account of results in ChEMBL document CHEMBL1123036, “Synthesis and antiallergic activities of 1,3-oxazolo[4,5-h]quinolines” (J Med Chem, 1985).

The species entered for experiment [1] is Rattus norvegicus. Put plainly: Ability to inhibit passive cutaneous anaphylaxis in rat, when compound was injected perorally. It counts as functional. In a few lines: (§1)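 Rat passive cutaneous anaphylaxis: the read-out was inhibition of IgE-mediated cutaneous wheal formation after antigen challenge. Compounds were given by the route and dose stated on the line.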

For experiment [2], the species on record is Rattus norvegicus. Put plainly: In vitro ability to inhibit antigen-induced release of histamine (AIR) from rat peritoneal mast cells. It counts as functional. In a few lines: (§2)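 Rat peritoneal cells were collected by lavage and contained 5–10% mast cells. Histamine was measured by a radioenzymatic method instead of fluorometry, because some test agents fluoresce. Samples were incubated with [¹⁴C]methyl-S-adenosylmethionine and histamine-N-methyltransferase prepared from rat kidneys.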

For experiment [3], the system named is Rattus norvegicus. Put plainly: Ability to inhibit passive cutaneous anaphylaxis in rat, when compound was injected intraperitoneally. To be noted: ip. It counts as functional. In short, it runs like this:
as §1

The subject of experiment [4] is Rattus norvegicus. The experiment can be described thus: Percentage inhibition against passive cutaneous anaphylaxis after injecting 10 mg/kg intraperitoneally in rat. It counts as functional. The note with it: route intraperitoneal; for inhibition in vivo at 10 mg/kg: Rattus norvegicus, ip. In short, it runs like this:
as §1

For experiment [5], the species on record is Rattus norvegicus. Put plainly: (§3) In vitro ability to inhibit antigen-induced release of histamine (AIR) from rat peritoneal mast cells. Type of experiment: functional. In a few lines: (§4)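 Peritoneal cells collected from rats by lavage, containing 5–10% mast cells. Antigen-induced histamine release was quantified radioenzymatically rather than fluorometrically: samples were incubated with [¹⁴C]methyl-S-adenosylmethionine and histamine-N-methyltransferase prepared from rat kidneys.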

For experiment [6], the species on record is Rattus norvegicus. Put plainly: Percentage inhibition against passive cutaneous anaphylaxis in rat, when injected perorally. Type of experiment: functional. In short, it runs like this:
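Rat passive cutaneous anaphylaxis, an IgE-mediated cutaneous wheal formation model; compounds given orally before antigen challenge; read-out is percent inhibition of wheal formation.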

The test system of experiment [7] is Rattus norvegicus. Put plainly: Percentage inhibition against passive cutaneous anaphylaxis after injecting 10 mg/kg perorally in rat. It counts as functional. The note with it: route oral. In a few lines:
as §1

The species entered for experiment [8] is Rattus norvegicus. Put plainly: Ability to inhibit anaphylactically induced release of histamine (AIR) from rat peritoneal mast cells. Type of experiment: functional, cell-based. In a few lines:
as §4

Experiment [9] deals with Rattus norvegicus. The experiment can be described thus: Percentage inhibition of 30 mg/kg compound against antigen-induced release of histamine (AIR) from rat mast cells. It counts as functional.
For experiment [10], the species on record is Rattus norvegicus. Put plainly: In vitro ability to inhibit antigen-induced release of histamine (AIR) from rat peritoneal mast cells; the compound was tested at a concentration of 50 uM. It counts as functional, cell-based.
Experiment [11] deals with Rattus norvegicus. The experiment can be described thus: Percentage inhibition against passive cutaneous anaphylaxis after injecting 125 mg/kg perorally in rat. It counts as functional. To be noted: route oral. In a few lines:
as §1

The species entered for experiment [12] is Rattus norvegicus. Put plainly: Ability to inhibit passive cutaneous anaphylaxis in rat, when compound was injected perorally. It counts as functional. In short, it runs like this: as §1
In experiment [13] the test system is Rattus norvegicus. The experiment can be described thus: Percentage inhibition against passive cutaneous anaphylaxis in rat, when injected intraperitoneally. Type of experiment: functional. In a few lines:
as §1

For experiment [14], the species on record is Rattus norvegicus. Described as §3. Type of experiment: functional, cell-based. In short, it runs like this:
as §4

Experiment [15] concerns Rattus norvegicus. The experiment can be described thus: Percentage inhibition against passive cutaneous anaphylaxis after injecting 25 mg/kg perorally in rat. Type of experiment: functional. To be noted: route oral. In a few lines: as §1
The species entered for experiment [16] is Rattus norvegicus. Put plainly: In vitro ability to inhibit antigen-induced release of histamine (AIR) from rat mast cells. Type of experiment: functional, cell-based. In a few lines:
as §2

For experiment [17], the system named is Rattus norvegicus. Put plainly: Ability to inhibit passive cutaneous anaphylaxis in rat, when compound was injected intraperitoneally. Type of experiment: functional. To be noted: ip. In a few lines:
as §1

Experiment [18] concerns Rattus norvegicus. Put plainly: Ability to inhibit passive cutaneous anaphylaxis in rat, when […] injected perorally. Type of experiment: functional. The note with it: route oral. In short, it runs like this: as §1
Experiment [19] is filed under the species Rattus norvegicus. The experiment can be described thus: In vitro ability to inhibit antigen-induced release of histamine (AIR) from rat mast cells; histamine release was assayed by a radioenzymatic method. It counts as functional, cell-based. In short, it runs like this: as §2

The term ED50 denotes the midpoint of the dose-response relation. The term Inhibition denotes the drop in the measured response relative to a control, in per cent. Read a high Inhibition as a response far below the control. For the compound `CC(=O)n1c(=O)oc2c3ncccc3ccc21`, the values for the median effective dose (ED50) in the experiment listed under Rattus norvegicus [1] and in the experiment on Rattus norvegicus [3] were 4 mg/kg and 10 mg/kg, respectively. For the same compound, the Inhibition in the experiment filed under Rattus norvegicus [2] was less than 30%. Broadly, the inhibition in vivo is the percentage by which the read-out fell short of the control. In the experiment with Rattus norvegicus [4], `O=C(O)c1nc2cc(Cl)c3cccnc3c2o1` displayed an inhibition in vivo at 10 mg/kg of 47%. In the case of `O=C(/C=C/c1ccccc1)n1c(=O)oc2c3ncccc3c(Cl)cc21`, the values for the Inhibition in the experiment filed under Rattus norvegicus [5] and in the experiment listed under Rattus norvegicus [6] were 18% and 0%, respectively. In turn, `Clc1cc2ncoc2c2ncccc12` showed an inhibition in vivo at 10 mg/kg in the experiment with Rattus norvegicus [7] of 28%. The IC50 is the point on the concentration scale where inhibition reaches its midpoint. As to `COc1ccccc1NC(=O)Oc1cccc2cccnc12`, in the experiment listed under Rattus norvegicus [8], inhibition was half-maximal at 2000 nM (IC50). With `COc1ccccc1C(=O)n1c(=O)oc2c3ncccc3c(Cl)cc21`, the Inhibition worked out at 16% in the experiment filed under Rattus norvegicus [5] and 34% in the experiment filed under Rattus norvegicus [6]. `CCOC(=O)n1c(=O)oc2c3ncccc3c(Cl)cc21`: the Inhibition in the experiment filed under Rattus norvegicus [6] was 43%. In the experiment with Rattus norvegicus [7], `Clc1cc2nc(-c3ccccc3)oc2c2ncccc12` came in with an inhibition in vivo at 10 mg/kg of 3%. The compound also yielded an inhibition in vivo at 30 mg/kg in the experiment on Rattus norvegicus [9] of less than 30%. Broadly, the % inhibition is the share of the control response that was lost under treatment. `Oc1nc2cc(Cl)c3cccnc3c2o1` came in with a % inhibition in the experiment filed under Rattus norvegicus [10] of 18%. In the experiment with Rattus norvegicus [11], this compound had an inhibition in vivo at 125 mg/kg of 14%. `Cn1c(=O)oc2c3ncccc3c(Cl)cc21` displayed an inhibition in vivo at 125 mg/kg in the experiment on Rattus norvegicus [11] of 51%. For the same compound, in the experiment listed under Rattus norvegicus [12], the ED50 is 102 mg/kg.

`Clc1cc2nc(C(Cl)(Cl)Cl)oc2c2ncccc12` gave an Inhibition in the experiment on Rattus norvegicus [13] of 28%. Moreover, in the experiment filed under Rattus norvegicus [14], the IC50 worked out at 30 nM. In turn, `CCOC(=O)c1nc2cc(Cl)c3cccnc3c2o1` gave an inhibition in vivo at 10 mg/kg in the experiment with Rattus norvegicus [4] of 59%. Moreover, in the experiment filed under Rattus norvegicus [14], half-maximal inhibition (IC50) required 100 nM. As for `O=C([O-])c1nc2cc(Cl)c3cccnc3c2o1.[Na+]`, the Inhibition with Rattus norvegicus [4] was found to be 51%. This compound registered a half-inhibitory concentration (IC50) in the experiment listed under Rattus norvegicus [14] of 300 nM. `CC(=O)n1c(=O)oc2c3ncccc3c(Cl)cc21` had an Inhibition in the experiment filed under Rattus norvegicus [6] of 15%. Turning to `Cc1nc2cc(Cl)c3cccnc3c2o1`, testing at 10 mg/kg in the experiment with Rattus norvegicus [7] gave an inhibition in vivo of 15%. Further, the IC50 in the experiment listed under Rattus norvegicus [14] is 33000 nM. Regarding `Oc1nc2ccc3cccnc3c2o1`, the inhibition in vivo at 25 mg/kg in the experiment on Rattus norvegicus [15] amounted to 0%. Regarding `CCOC(=O)Cc1nc2cc(Cl)c3cccnc3c2o1`, in the experiment on Rattus norvegicus [4], 10 mg/kg produced 9% inhibition in vivo. For the compound `CN(C)C(=O)n1c(=O)oc2c3ncccc3c(Cl)cc21`, in the experiment filed under Rattus norvegicus [5], the Inhibition is reported as 0%. As for `O=C([O-])c1cc(=O)c2c(OCC(O)COc3cccc4oc(C(=O)[O-])cc(=O)c34)cccc2o1.[Na+].[Na+]` [CROMOLYN SODIUM], the IC50 in the experiment filed under Rattus norvegicus [16] is 3000 nM. The same compound had an ED50 with Rattus norvegicus [17] of 6 mg/kg. Consider `COC(=O)c1nc2cc(Cl)c3cccnc3c2o1` [QUAZOLAST], for which the figures for the ED50 with Rattus norvegicus [18] and in the experiment on Rattus norvegicus [17] were 0.5 mg/kg and 0.1 mg/kg, respectively. Besides, the inhibition in vivo at 10 mg/kg in the experiment on Rattus norvegicus [4] stood at 100%. Also, the concentration for half-maximal inhibition (IC50) in the experiment listed under Rattus norvegicus [19] turned out to be 300 nM.
